What all share (format): functional
The subject of assay [1] is Rattus norvegicus. Briefly: Antisecretory activity in pylorus ligated rats at a 40 mg/kg dose administered intraperitoneally. The settings on record: ip, route intraperitoneal. In short, it runs like this: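 Pylorus-ligated rats, six per compound and eight controls. Compound given intraperitoneally at 40 mg/kg at the time of ligation. Reduction in acid output measured over 4 h.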

Assay [2] has as its system Canis familiaris. Put plainly: Antisecretory activity in histamine stimulated dogs at 2 mg/kg dose administered intravenously. The settings on record: Canis lupus familiaris, route intravenous. The method in brief:
(§1)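 Adult mongrel dogs with surgically prepared Heidenhain pouches, acid secretion stimulated with histamine. Compound given intravenously (0.1-5 mg/kg range). Acid output reduction is expressed relative to the nondrug-treated control value in the same animal, each dog serving as its own control. Unless noted otherwise, one dog per compound. ED50 is the iv dose reducing acid output to 50% of control.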

The species named for assay [3] is Rattus norvegicus. Put plainly: Cytoprotective activity in rats against the ethyl alcohol stimulated ulcers measured as effective dose. The method in brief:
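Rats were dosed orally at 1–30 mg/kg, 30 min before an oral challenge of absolute ethanol. Ethanol-induced gastric lesions were scored 1 h later, and an effective dose was estimated.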

The subject of assay [4] is Canis familiaris. Put plainly: Antisecretory activity in histamine stimulated dogs at 8 mg/kg dose administered orally. The settings on record: Canis lupus familiaris, route oral. In short, it runs like this:
(§2)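 Heidenhain pouch mongrel dogs, histamine-stimulated acid secretion. Compound given orally at 2–8 mg/kg. Reduction in acid output is relative to the same animal's own nondrug control, since histamine response depends on pouch size. Usually a single dog per compound. Oral ED50 is the dose reducing acid output to 50% of control.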

For assay [5], the system named is Canis familiaris. Briefly: Antisecretory activity in histamine stimulated dogs following 5 mg/kg i.v. administration. The settings on record: Canis lupus familiaris, route intravenous. The method in brief:
as §1

The subject of assay [6] is Canis familiaris. Briefly: Antisecretory activity in histamine stimulated dogs at 2 mg/kg dose administered orally. The settings on record: Canis lupus familiaris, route oral. In short, it runs like this:
as §2

For assay [7], the system named is Canis familiaris. Put plainly: Antisecretory activity in histamine stimulated dogs at 4 mg/kg dose administered orally. The settings on record: Canis lupus familiaris, route oral. In short, it runs like this: as §2

As usually defined, the inhibition in vivo is the share of the control response that was lost under treatment. Low readings indicate little suppression, high ones strong suppression. The ED50 is the dose that gives a 50% effect, or the effect in half of the subjects. Read a high ED50 as a need for a large dose. On to `CCCNc1c(C)nc2c(OCc3ccccc3)cccn12`, for which the inhibition in vivo at 40 mg/kg in assay [1] stood at 99%. This molecule returned an inhibition in vivo at 2 mg/kg in assay [2] of 12%. The 50% effect level in assay [3] (ED50) was put at a dose of 5.3 mg/kg. In assay [4], this molecule yielded an inhibition in vivo at 8 mg/kg of 68%.
In assay [1], `Cc1nc2c(COc3ccccc3)cccn2c1N` came in with an inhibition in vivo at 40 mg/kg of 27%. Besides, in assay [5], testing at 5 mg/kg gave an inhibition in vivo of 34%. In assay [3], this molecule registered an ED50 of 6.6 mg/kg. In assay [4], this molecule had an inhibition in vivo at 8 mg/kg of 39%.
On to `Cc1nc2ccc(CCc3ccccc3)cn2c1N`, for which testing at 40 mg/kg in assay [1] gave an inhibition in vivo of 52%. This molecule also registered an inhibition in vivo at 2 mg/kg in assay [2] of 6%. The median effective dose (ED50) in assay [3] stood at 5.7 mg/kg. In addition, in assay [4], the inhibition in vivo at 8 mg/kg came to 0%.
Molecule `Cc1nc2c(OCc3ccsc3)cccn2c1N` gave an inhibition in vivo at 40 mg/kg in assay [1] of 52%. Besides, the values for the inhibition in vivo at 2 mg/kg in assay [6] and in assay [2] were 29% and 82%, respectively. In assay [3], the ED50 is 8.4 mg/kg. Moreover, the inhibition in vivo at 8 mg/kg in assay [4] was 88%. This molecule had an inhibition in vivo at 4 mg/kg in assay [7] of 86%.
Consider `CNC(=O)Nc1c(C)nc2c(OCc3ccccc3)cccn12`, for which the inhibition in vivo at 40 mg/kg in assay [1] came to 22%. The same molecule yielded an inhibition in vivo at 5 mg/kg in assay [5] of 27%. For the same molecule, the median effective dose (ED50) in assay [3] was 3.5 mg/kg.
For `Cc1ccn2c(N)c(C)nc2c1OCc1ccccc1`, in assay [1], the inhibition in vivo at 40 mg/kg turned out to be 60%. The molecule also displayed an ED50 in assay [3] of 13.5 mg/kg. For the same molecule, the inhibition in vivo at 8 mg/kg in assay [4] came to 64%. Further, in assay [7], the inhibition in vivo at 4 mg/kg was 36%.
In the case of `Cc1nc2c(OCc3ccccc3)cccn2c1CN`, 40 mg/kg produced 46% inhibition in vivo in assay [1]. In assay [5], the inhibition in vivo at 5 mg/kg was 49%. Moreover, in assay [4], 8 mg/kg produced 9% inhibition in vivo.
The molecule `Cc1nc2n(c1CC#N)CCCC2OCc1ccccc1` (centres undefined) showed an inhibition in vivo at 40 mg/kg in assay [1] of 44%. In assay [5], this molecule displayed an inhibition in vivo at 5 mg/kg of 0%.
Molecule `CCCN(CCC)c1c(C)nc2c(OCc3ccccc3)cccn12` came in with an inhibition in vivo at 40 mg/kg in assay [1] of 60%. In assay [5], the inhibition in vivo at 5 mg/kg stood at 0%. Besides, in assay [3], the 50% effect level (ED50) was put at a dose of 8.4 mg/kg.
`CC(=O)Nc1c(C)nc2c(CCc3ccccc3)cccn12` returned an inhibition in vivo at 40 mg/kg in assay [1] of 40%. The same molecule displayed an inhibition in vivo at 5 mg/kg in assay [5] of 3%. In assay [3], this molecule returned an ED50 of 12 mg/kg. This molecule had an inhibition in vivo at 8 mg/kg in assay [4] of 16%.
In assay [1], `Cc1nc2c(OCc3ccccc3)cccn2c1NC(C)C` came in with an inhibition in vivo at 40 mg/kg of 18%. The molecule further gave an inhibition in vivo at 5 mg/kg in assay [5] of 0%. In assay [3], the ED50 turned out to be 16 mg/kg.
`CCCc1nc2c(OCc3ccccc3)cccn2c1N` yielded an inhibition in vivo at 40 mg/kg in assay [1] of 31%. In assay [2], this molecule displayed an inhibition in vivo at 2 mg/kg of 45%. For the same molecule, the inhibition in vivo at 8 mg/kg in assay [4] was determined as 0%.
In turn, `Cc1nc2c(CCc3ccccc3)nccn2c1N` returned an inhibition in vivo at 5 mg/kg in assay [5] of 18%.
Regarding `COC(=O)Nc1c(C)nc2c(OCc3ccccc3)cccn12`, the inhibition in vivo at 40 mg/kg in assay [1] turned out to be 0%.
For `Cc1nc2c(OCc3ccccc3)cccn2c1CCN`, the inhibition in vivo at 40 mg/kg in assay [1] worked out at 63%. Besides, 2 mg/kg produced 6% inhibition in vivo in assay [2]. The molecule further had an inhibition in vivo at 8 mg/kg in assay [4] of 9%.
The molecule `Cc1nc2c(OCc3ccccc3)cccn2c1/N=C/N(C)C` registered an inhibition in vivo at 40 mg/kg in assay [1] of 64%. In addition, in assay [2], at 2 mg/kg the inhibition in vivo was 12%. The molecule further came in with an ED50 in assay [3] of 9.8 mg/kg. In assay [4], this molecule returned an inhibition in vivo at 8 mg/kg of 0%.
`CCNc1c(C)nc2c(CCc3ccccc3)cccn12` came in with an inhibition in vivo at 40 mg/kg in assay [1] of 78%. For the same molecule, testing at 5 mg/kg in assay [5] gave an inhibition in vivo of 11%. Further, in assay [3], the 50% effect level (ED50) was put at a dose of 5.2 mg/kg. Besides, the inhibition in vivo at 8 mg/kg in assay [4] was determined as 65%.
In assay [1], `Cc1nc2c(Oc3ccccc3)cccn2c1N` came in with an inhibition in vivo at 40 mg/kg of 34%. In addition, the inhibition in vivo at 2 mg/kg in assay [2] was 40%. The molecule also yielded an ED50 in assay [3] of 5 mg/kg. This molecule had an inhibition in vivo at 8 mg/kg in assay [4] of 19%.
In assay [1], `Cc1nc2c(OCc3ccccc3)cccn2c1NC=O` displayed an inhibition in vivo at 40 mg/kg of 49%. Testing at 2 mg/kg in assay [2] gave an inhibition in vivo of 3%. In assay [3], this molecule returned a 50% effective dose (ED50) of 10 mg/kg.
As for `CC(=O)Nc1c(C)nc2c(OCc3ccccc3)cccn12`, the inhibition in vivo at 40 mg/kg in assay [1] was determined as 93%. Besides, the inhibition in vivo at 2 mg/kg in assay [2] was 24%. The ED50 in assay [3] turned out to be 4.6 mg/kg. In assay [4], this molecule showed an inhibition in vivo at 8 mg/kg of 44%.
For `COc1c(C)nc2c(OCc3ccccc3)cccn12`, the inhibition in vivo at 40 mg/kg in assay [1] is 49%. The molecule further came in with an inhibition in vivo at 5 mg/kg in assay [5] of 37%. In assay [3], this molecule had an ED50 of 3.6 mg/kg.
With `Cc1nc2c(NCc3ccccc3)cccn2c1N`, the inhibition in vivo at 40 mg/kg in assay [1] was determined as 84%. This molecule returned an inhibition in vivo at 2 mg/kg in assay [2] of 98%. In assay [3], it took a dose of 9.6 mg/kg to reach the 50% effect level (ED50). The molecule further yielded an inhibition in vivo at 8 mg/kg in assay [4] of 89%.

For the origin of these results see ChEMBL document CHEMBL1123641, “Antiulcer agents. 2. Gastric antisecretory, cytoprotective, and metabolic properties of substituted imidazo[1,2-a]pyridines and analogues” (J Med Chem, 1987).
